# Source: ChEMBL document CHEMBL1821679, “Targeting the heat shock protein 90 dimer with dimeric inhibitors” (J Med Chem, 2011)
# The source made the active and inactive calls. The rule behind the calls is not given here.
# Experiments:
# [1] = biological target: T1, Heat shock protein HSP90 (Homo sapiens) (UniProt P07900+P08238); test: Inhibition of Hsp90 in human MCF7 cells assessed as induction of Raf degradation at 0.5 fold IC50 after 24 hrs by Western blot method; format: cell-based
# Method in brief: (§1)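 MCF-7 cells treated 24 h with compound in DMSO (1% final); geldanamycin 500 nM served as positive control and DMSO as vehicle control. Cells harvested in cold PBS and lysed 1 h on ice in RIPA with 1 mM PMSF, 2 mM orthovanadate and protease inhibitors. Lysates clarified 14,000g, 15 min, 4 °C. Protein (20 µg, BCA) resolved under reducing conditions and blotted on PVDF for Her2, Raf and Akt, with actin as loading control. Detection by HRP secondary antibody and chemiluminescence.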
# [2] = Antiproliferative activity against human PC3MM2 cells after 72 hrs by MTS/PMS assay; format: functional, cell-based; details: PC3MM2, 72 h
# Method in brief: (§2)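 Cells grown in medium with non-essential amino acids, 2 mM L-glutamine, streptomycin, penicillin and 10% FBS at 37 °C, 5% CO2; seeded 2000/well, attached overnight. Test agent added over a concentration range in DMSO (1% final), 72 h exposure. Viable cells counted by MTS/PMS read-out against 1% DMSO wells as 100% proliferation. IC50 taken as mean ± SD of at least two separate experiments, each in triplicate.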
# MCF7 = test: Antiproliferative activity against human MCF7 cells after 72 hrs by MTS/PMS assay; format: functional, cell-based; details: MCF7, 72 h; method in brief: as §2
# SK-BR-3 = test: Antiproliferative activity against human SKBR3 cells after 72 hrs by MTS/PMS assay; format: functional, cell-based; details: SK-BR-3, 72 h; method in brief: as §2
# [3] = biological target: T1, Heat shock protein HSP90 (Homo sapiens); test: Inhibition of Hsp90 in human MCF7 cells assessed as induction of Akt degradation at 5 fold IC50 after 24 hrs by Western blot method; format: cell-based; method in brief: as §1
# [4] = biological target: T1, Heat shock protein HSP90 (Homo sapiens); test: Inhibition of Hsp90 in human MCF7 cells assessed as induction of Her2 degradation at 0.5 fold IC50 after 24 hrs by Western blot method; format: cell-based; method in brief: as §1
# [5] = biological target: T1, Heat shock protein HSP90 (Homo sapiens); test: Inhibition of Hsp90 in human MCF7 cells assessed as induction of Her2 degradation at 5 fold IC50 after 24 hrs by Western blot method; format: cell-based; method in brief: as §1
# [6] = biological target: T1, Heat shock protein HSP90 (Homo sapiens); test: Inhibition of Hsp90 in human MCF7 cells assessed as induction of Raf degradation at 5 fold IC50 after 24 hrs by Western blot method; format: cell-based; method in brief: as §1
# [7] = biological target: T1, Heat shock protein HSP90 (Homo sapiens); test: Inhibition of Hsp90 in human MCF7 cells assessed as induction of Akt degradation at 0.5 fold IC50 after 24 hrs by Western blot method; format: cell-based; method in brief: as §1
# A549 = test: Antiproliferative activity against human A549 cells after 72 hrs by MTS/PMS assay; format: functional, cell-based; details: A549, 72 h; method in brief: as §2
# HT-29 = test: Antiproliferative activity against human HT-29 cells after 72 hrs by MTS/PMS assay; format: functional, cell-based; details: HT-29, 72 h; method in brief: as §2
SMILES,inhibition [1],IC50 [2],IC50 (MCF7),IC50 (SK-BR-3),inhibition [3],inhibition [4],inhibition [5],inhibition [6],inhibition [7],IC50 (A549),IC50 (HT-29)
COc1c(OC2CCN(C)CC2)ccc2cc(NC(=O)C/C=C/CC(=O)Nc3cc4ccc(OC5CCN(C)CC5)c(OC)c4oc3=O)c(=O)oc12,Active,8630 nM,1460 nM,710 nM,Active,Active,Active,Active,Active,,
Cc1c(OC2CCN(C)CC2)ccc2cc(NC(=O)C/C=C/CC(=O)Nc3cc4ccc(OC5CCN(C)CC5)c(C)c4oc3=O)c(=O)oc12,Active,7510 nM,290 nM,180 nM,Active,Active,Active,Active,Active,21500 nM,7100 nM
COc1cc2cc(NC(=O)CC/C=C/CCC(=O)Nc3cc4cc(OC)c(O[C@H]5OC(C)(C)[C@@H](OC)[C@H](O)[C@@H]5O)c(C)c4oc3=O)c(=O)oc2c(C)c1O[C@H]1OC(C)(C)[C@@H](OC)[C@H](O)[C@@H]1O,,,2610 nM,4100 nM,,,,,,,
Cc1c(OC2CCN(C)CC2)ccc2cc(NC(=O)CCCCCCCCC(=O)Nc3cc4ccc(OC5CCN(C)CC5)c(C)c4oc3=O)c(=O)oc12,,10200 nM,3680 nM,2840 nM,,,,,,13200 nM,3900 nM
CO[C@H]1[C@H](OC(=O)c2ccc(C)[nH]2)[C@H](O)[C@@H](Oc2ccc3c(O)c(NC(=O)c4c[nH]c(C(=O)Nc5c(O)c6ccc(O[C@H]7OC(C)(C)[C@@H](OC)[C@H](OC(=O)c8ccc(C)[nH]8)[C@@H]7O)c(C)c6oc5=O)c4C)c(=O)oc3c2C)OC1(C)C [COUMERMYCIN A1],,,8800 nM,5000 nM,,,,,,,
COc1ccc(C(=O)Nc2cc3cc(OC)c(O[C@@H]4OC(C)(C)[C@H](OC)[C@@H](O)[C@H]4O)c(C)c3oc2=O)cc1-c1cc(C(=O)Nc2cc3cc(OC)c(O[C@@H]4OC(C)(C)[C@H](OC)[C@@H](O)[C@H]4O)c(C)c3oc2=O)ccc1OC,Active,,720 nM,110 nM,Active,Active,Active,Active,Active,,
COc1ccc(C(=O)Nc2cc3ccc(OCCCN(C)C)c(C)c3oc2=O)cc1-c1cc(C(=O)Nc2cc3ccc(OCCCN(C)C)c(C)c3oc2=O)ccc1OC,,52300 nM,11700 nM,9500 nM,,,,,,93400 nM,62700 nM
COc1c(OC2CCN(C)CC2)ccc2cc(NC(=O)CCC/C=C/CCCC(=O)Nc3cc4ccc(OC5CCN(C)CC5)c(OC)c4oc3=O)c(=O)oc12,Active,50 nM,880 nM,370 nM,Active,Active,Active,Active,Active,1210 nM,
CO[C@H]1[C@H](O)[C@H](O)[C@@H](Oc2ccc3cc(NC(=O)C/C=C/CC(=O)Nc4cc5ccc(O[C@H]6OC(C)(C)[C@@H](OC)[C@H](O)[C@@H]6O)c(C)c5oc4=O)c(=O)oc3c2C)OC1(C)C,,,53100 nM,> 100000 nM,,,,,,,
Cc1c(OC2CCN(C)CC2)ccc2cc(NC(=O)CCC/C=C/CCCC(=O)Nc3cc4ccc(OC5CCN(C)CC5)c(C)c4oc3=O)c(=O)oc12,Active,440 nM,630 nM,890 nM,Active,inactive,inactive,Active,Active,220 nM,240 nM
Cc1c(OC2CCN(C)CC2)ccc2cc(NC(=O)CCCCCCC(=O)Nc3cc4ccc(OC5CCN(C)CC5)c(C)c4oc3=O)c(=O)oc12,,13800 nM,2820 nM,1190 nM,,,,,,30400 nM,26300 nM
COc1cc2cc(NC(=O)C/C=C/CC(=O)Nc3cc4cc(OC)c(O[C@H]5OC(C)(C)[C@@H](OC)[C@H](O)[C@@H]5O)c(C)c4oc3=O)c(=O)oc2c(C)c1O[C@H]1OC(C)(C)[C@@H](OC)[C@H](O)[C@@H]1O,,,168000 nM,106000 nM,,,,,,,
COc1cc(C(=O)Nc2cc3ccc(O[C@@H]4OC(C)(C)[C@H](OC)[C@@H](O)[C@H]4O)c(C)c3oc2=O)cc(-c2cc(C(=O)Nc3cc4ccc(O[C@@H]5OC(C)(C)[C@H](OC)[C@@H](O)[C@H]5O)c(C)c4oc3=O)ccc2OC)c1,,,38000 nM,28500 nM,,,,,,,
Cc1c(OC2CCN(C)CC2)ccc2cc(NC(=O)CC/C=C\CCC(=O)Nc3cc4ccc(OC5CCN(C)CC5)c(C)c4oc3=O)c(=O)oc12,,32900 nM,49900 nM,> 100000 nM,,,,,,77600 nM,
COc1ccc(C(=O)Nc2cc3ccc(OC4CCN(C)CC4)c(C)c3oc2=O)cc1-c1cc(C(=O)Nc2cc3ccc(OC4CCN(C)CC4)c(C)c3oc2=O)ccc1OC,,,14200 nM,4980 nM,,,,,,,
COc1cc(C(=O)Nc2cc3ccc(O[C@@H]4OC(C)(C)[C@H](OC)[C@@H](O)[C@H]4O)c(C)c3oc2=O)cc(-c2cc(OC)cc(C(=O)Nc3cc4ccc(O[C@@H]5OC(C)(C)[C@H](OC)[C@@H](O)[C@H]5O)c(C)c4oc3=O)c2)c1,,12500 nM,1850 nM,1950 nM,,,,,,28900 nM,11700 nM
CO[C@H]1[C@H](O)[C@H](O)[C@@H](Oc2ccc3cc(NC(=O)CC/C=C/CCC(=O)Nc4cc5ccc(O[C@H]6OC(C)(C)[C@@H](OC)[C@H](O)[C@@H]6O)c(C)c5oc4=O)c(=O)oc3c2C)OC1(C)C,,,3900 nM,1500 nM,,,,,,,
COc1c(O[C@H]2OC(C)(C)[C@@H](OC)[C@H](O)[C@@H]2O)ccc2cc(NC(=O)CC/C=C/CCC(=O)Nc3cc4ccc(O[C@H]5OC(C)(C)[C@@H](OC)[C@H](O)[C@@H]5O)c(OC)c4oc3=O)c(=O)oc12,,,> 100000 nM,52000 nM,,,,,,,
COc1cc2cc(NC(=O)CCC/C=C/CCCC(=O)Nc3cc4cc(OC)c(OC5CCN(C)CC5)c(C)c4oc3=O)c(=O)oc2c(C)c1OC1CCN(C)CC1,Active,380 nM,310 nM,220 nM,Active,Active,Active,Active,Active,37700 nM,
COc1cc2cc(NC(=O)C/C=C/CC(=O)Nc3cc4cc(OC)c(OC5CCN(C)CC5)c(C)c4oc3=O)c(=O)oc2c(C)c1OC1CCN(C)CC1,Active,170 nM,560 nM,270 nM,Active,Active,Active,Active,Active,1250 nM,
COc1c(OC2CCN(C)CC2)ccc2cc(NC(=O)CC/C=C/CCC(=O)Nc3cc4ccc(OC5CCN(C)CC5)c(OC)c4oc3=O)c(=O)oc12,inactive,60 nM,1120 nM,2220 nM,inactive,inactive,inactive,inactive,inactive,1220 nM,
Cc1c(OC2CCN(C)CC2)ccc2cc(NC(=O)CCCCC(=O)Nc3cc4ccc(OC5CCN(C)CC5)c(C)c4oc3=O)c(=O)oc12,,,2460 nM,1260 nM,,,,,,,
COc1cc2cc(NC(=O)CC/C=C/CCC(=O)Nc3cc4cc(OC)c(OC5CCN(C)CC5)c(C)c4oc3=O)c(=O)oc2c(C)c1OC1CCN(C)CC1,Active,4860 nM,1310 nM,1100 nM,Active,Active,Active,Active,Active,1440 nM,
Cc1c(OC2CCN(C)CC2)ccc2cc(NC(=O)CCCC/C=C/CCCCC(=O)Nc3cc4ccc(OC5CCN(C)CC5)c(C)c4oc3=O)c(=O)oc12,,,730 nM,510 nM,,,,,,,
COc1ccc(C(=O)Nc2cc3ccc(OC(C)=O)c(C)c3oc2=O)cc1-c1cc(C(=O)Nc2cc3ccc(OC(C)=O)c(C)c3oc2=O)ccc1OC,,,> 100000 nM,11800 nM,,,,,,,
COc1c(O[C@H]2OC(C)(C)[C@@H](OC)[C@H](O)[C@@H]2O)ccc2cc(NC(=O)C/C=C/CC(=O)Nc3cc4ccc(O[C@H]5OC(C)(C)[C@@H](OC)[C@H](O)[C@@H]5O)c(OC)c4oc3=O)c(=O)oc12,,,> 100000 nM,> 100000 nM,,,,,,,
CO[C@@H]1[C@@H](O)[C@@H](O)[C@H](Oc2ccc3cc(NC(=O)c4cccc(-c5cccc(C(=O)Nc6cc7ccc(O[C@@H]8OC(C)(C)[C@H](OC)[C@@H](O)[C@H]8O)c(C)c7oc6=O)c5)c4)c(=O)oc3c2C)OC1(C)C,,,1260 nM,860 nM,,,,,,,
